Results taken from the M2OR odorant receptor database.
Where a chain is given by its changes, count along the chain named.

Experiments:
Conditions in all cases: stereoisomer not certain
Or10j5 (Mus musculus) = target: T1, Or10j5 (Mus musculus) (UniProt Q62007)
T1 sequence (whole entry): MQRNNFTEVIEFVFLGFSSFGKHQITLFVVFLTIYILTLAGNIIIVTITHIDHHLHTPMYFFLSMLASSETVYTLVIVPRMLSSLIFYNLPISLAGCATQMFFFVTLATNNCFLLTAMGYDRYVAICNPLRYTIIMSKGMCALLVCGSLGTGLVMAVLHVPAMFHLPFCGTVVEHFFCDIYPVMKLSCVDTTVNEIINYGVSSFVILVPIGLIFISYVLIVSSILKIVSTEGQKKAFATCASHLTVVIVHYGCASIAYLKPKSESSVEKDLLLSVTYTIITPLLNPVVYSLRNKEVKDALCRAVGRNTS
How it was run: (§1)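 Transient luciferase assays in mammalian cell lines were common, though methods varied by source. The values come from published papers and their supplementary material, with extra details from the original authors when needed. Responsive refers to a measured signal the original authors judged statistically different from baseline, and non-responsive (inactive) to the remainder.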

Or1m1 (Mus musculus) = target: T2, Or1m1 (Mus musculus) (UniProt Q8VFM9)
T2 sequence (whole entry): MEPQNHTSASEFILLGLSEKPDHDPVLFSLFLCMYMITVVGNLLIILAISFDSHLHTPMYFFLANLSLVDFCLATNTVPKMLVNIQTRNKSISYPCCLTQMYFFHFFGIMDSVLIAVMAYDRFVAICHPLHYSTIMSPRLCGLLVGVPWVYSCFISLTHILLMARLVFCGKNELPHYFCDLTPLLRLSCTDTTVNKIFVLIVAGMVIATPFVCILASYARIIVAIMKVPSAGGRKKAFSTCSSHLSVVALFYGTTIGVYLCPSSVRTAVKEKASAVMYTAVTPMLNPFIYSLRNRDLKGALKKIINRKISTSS
How it was run: as §1

Or5ar1 (Mus musculus) = target: T3, Or5ar1 (Mus musculus) (UniProt Q8VGS3)
T3 sequence (whole entry): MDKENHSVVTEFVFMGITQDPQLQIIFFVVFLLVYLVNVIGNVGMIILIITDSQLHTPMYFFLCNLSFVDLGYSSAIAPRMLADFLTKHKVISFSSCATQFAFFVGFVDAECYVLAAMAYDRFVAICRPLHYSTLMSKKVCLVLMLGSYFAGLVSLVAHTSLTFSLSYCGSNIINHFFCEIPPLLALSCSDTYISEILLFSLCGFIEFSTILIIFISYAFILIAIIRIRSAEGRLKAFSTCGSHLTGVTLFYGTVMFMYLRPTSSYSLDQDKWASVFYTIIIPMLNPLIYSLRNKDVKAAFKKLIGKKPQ
How it was run: as §1

Or5p57 (Mus musculus) = target: T4, Or5p57 (Mus musculus) (UniProt Q8VEZ0)
T4 sequence (whole entry): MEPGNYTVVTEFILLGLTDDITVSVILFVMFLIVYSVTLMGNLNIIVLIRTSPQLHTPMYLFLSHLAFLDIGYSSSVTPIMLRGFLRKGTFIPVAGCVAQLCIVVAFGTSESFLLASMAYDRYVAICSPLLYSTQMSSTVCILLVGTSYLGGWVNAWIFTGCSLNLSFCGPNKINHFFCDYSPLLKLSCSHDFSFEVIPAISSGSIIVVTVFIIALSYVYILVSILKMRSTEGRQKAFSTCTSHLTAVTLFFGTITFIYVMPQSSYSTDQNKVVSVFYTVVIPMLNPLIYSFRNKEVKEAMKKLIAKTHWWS
How it was run: as §1

Or2c1 (Mus musculus) = target: T5, Or2c1 (Mus musculus) (UniProt P23275)
T5 sequence (whole entry): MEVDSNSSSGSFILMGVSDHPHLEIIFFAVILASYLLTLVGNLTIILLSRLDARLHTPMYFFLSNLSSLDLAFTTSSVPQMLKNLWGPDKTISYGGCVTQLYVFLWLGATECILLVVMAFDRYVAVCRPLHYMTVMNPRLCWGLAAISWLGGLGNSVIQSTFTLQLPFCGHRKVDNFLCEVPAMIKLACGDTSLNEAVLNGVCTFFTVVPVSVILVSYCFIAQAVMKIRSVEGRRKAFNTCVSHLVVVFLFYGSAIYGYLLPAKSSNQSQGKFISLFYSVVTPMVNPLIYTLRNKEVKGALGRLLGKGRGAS
How it was run: as §1

Or5p80 (Mus musculus) = target: T6, Or5p80 (Mus musculus) (UniProt Q8VG42)
T6 sequence (whole entry): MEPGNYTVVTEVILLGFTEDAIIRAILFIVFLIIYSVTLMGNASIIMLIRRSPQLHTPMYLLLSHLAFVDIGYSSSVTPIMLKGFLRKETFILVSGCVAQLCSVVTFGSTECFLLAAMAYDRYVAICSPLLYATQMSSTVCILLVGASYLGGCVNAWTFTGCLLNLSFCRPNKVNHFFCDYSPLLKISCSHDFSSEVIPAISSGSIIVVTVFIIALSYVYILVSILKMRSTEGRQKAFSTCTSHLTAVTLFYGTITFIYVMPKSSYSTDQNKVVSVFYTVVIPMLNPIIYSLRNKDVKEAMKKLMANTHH
How it was run: as §1

Or7a40 (Mus musculus) = target: T7, Or7a40 (Mus musculus) (UniProt Q9JHB2)
T7 sequence (whole entry): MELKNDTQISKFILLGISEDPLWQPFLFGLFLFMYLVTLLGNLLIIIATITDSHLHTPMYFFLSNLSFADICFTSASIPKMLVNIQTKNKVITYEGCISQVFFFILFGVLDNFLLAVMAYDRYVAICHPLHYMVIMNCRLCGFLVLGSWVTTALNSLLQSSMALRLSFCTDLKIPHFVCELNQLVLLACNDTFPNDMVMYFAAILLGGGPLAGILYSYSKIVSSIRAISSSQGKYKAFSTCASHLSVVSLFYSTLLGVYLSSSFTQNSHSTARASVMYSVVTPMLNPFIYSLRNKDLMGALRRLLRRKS
How it was run: as §1

OR9Q1 (Homo sapiens) = target: T8, OR9Q1 (Homo sapiens) (UniProt Q8NGQ5)
T8 sequence (whole entry): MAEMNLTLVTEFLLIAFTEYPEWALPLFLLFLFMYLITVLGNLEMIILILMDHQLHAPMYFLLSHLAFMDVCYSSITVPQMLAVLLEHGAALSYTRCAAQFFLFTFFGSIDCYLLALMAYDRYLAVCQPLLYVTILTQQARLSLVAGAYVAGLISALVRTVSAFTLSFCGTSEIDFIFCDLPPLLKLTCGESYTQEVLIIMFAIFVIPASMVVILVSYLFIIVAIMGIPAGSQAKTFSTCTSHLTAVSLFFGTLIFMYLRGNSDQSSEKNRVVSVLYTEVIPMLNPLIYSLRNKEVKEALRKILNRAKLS
How it was run: as §1

OR9Q1 A83T = test system: T9, OR9Q1 A83T
T9 sequence (whole entry): T8 sequence (whole entry) with A83T
How it was run: as §1

OR9Q2 (Homo sapiens) = target: T10, OR9Q2 (Homo sapiens) (UniProt Q8NGE9)
T10 sequence (whole entry): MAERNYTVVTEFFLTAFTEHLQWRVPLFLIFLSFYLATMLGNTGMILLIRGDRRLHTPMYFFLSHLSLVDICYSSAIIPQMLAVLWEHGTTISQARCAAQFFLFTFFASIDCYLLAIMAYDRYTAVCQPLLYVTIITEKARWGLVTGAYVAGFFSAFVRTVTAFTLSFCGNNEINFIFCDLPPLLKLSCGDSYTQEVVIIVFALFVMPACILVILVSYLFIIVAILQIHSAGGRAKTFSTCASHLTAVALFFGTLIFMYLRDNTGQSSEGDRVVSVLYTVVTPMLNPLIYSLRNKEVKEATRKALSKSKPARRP
How it was run: as §1

OR9Q2 C179R = test system: T11, OR9Q2 C179R
T11 sequence (whole entry): T10 sequence (whole entry) with C179R
How it was run: as §1

Or5an6 (Mus musculus) = target: T12, Or5an6 (Mus musculus) (UniProt Q8VFV4)
T12 sequence (whole entry): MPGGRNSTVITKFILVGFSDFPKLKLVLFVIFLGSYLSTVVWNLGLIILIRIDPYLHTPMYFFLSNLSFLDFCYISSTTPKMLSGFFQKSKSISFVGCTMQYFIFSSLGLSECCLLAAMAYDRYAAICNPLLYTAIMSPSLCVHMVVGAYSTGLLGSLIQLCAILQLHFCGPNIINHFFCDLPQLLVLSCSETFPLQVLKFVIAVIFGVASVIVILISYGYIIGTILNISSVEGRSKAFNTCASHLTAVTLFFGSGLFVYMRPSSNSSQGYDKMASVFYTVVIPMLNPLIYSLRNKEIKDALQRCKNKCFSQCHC
How it was run: as §1

Or5k16 (Mus musculus) = target: T13, Or5k16 (Mus musculus) (UniProt Q7TS48)
T13 sequence (whole entry): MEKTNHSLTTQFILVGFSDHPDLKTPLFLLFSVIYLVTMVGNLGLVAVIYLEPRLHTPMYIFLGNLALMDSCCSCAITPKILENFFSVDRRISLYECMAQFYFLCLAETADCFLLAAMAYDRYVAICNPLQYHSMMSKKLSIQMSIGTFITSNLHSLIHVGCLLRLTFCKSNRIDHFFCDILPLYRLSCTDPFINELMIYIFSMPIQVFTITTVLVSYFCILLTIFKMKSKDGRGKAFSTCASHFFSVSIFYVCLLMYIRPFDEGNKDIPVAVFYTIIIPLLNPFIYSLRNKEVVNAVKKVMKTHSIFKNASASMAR
How it was run: as §1

Q8N628 T20A L289V = test system: Q8N628 T20A L289V
How it was run: as §1

Q8NGC2 A119T = test system: Q8NGC2 A119T
How it was run: as §1

Q8NGH7 D88N = test system: Q8NGH7 D88N
How it was run: as §1

Measured: odorant receptor agonist call;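 also: active if original authors judged signal statistically different from baseline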

O=C([O-])CCCCCCCC(=O)[O-].[H+].[H+]
inactive: Or10j5 (Mus musculus) | Or1m1 (Mus musculus) | Or5ar1 (Mus musculus) | Or5p57 (Mus musculus)

CCCCCCCCCCCC=O
inactive: Or10j5 (Mus musculus)

CC(C)=CCCC(C)=CCO
inactive: Or10j5 (Mus musculus) | Or1m1 (Mus musculus) | Or2c1 (Mus musculus) | Or5ar1 (Mus musculus) | Or5p80 (Mus musculus) | Or7a40 (Mus musculus)

CCCCCCCCCCC(=O)O
inactive: Or10j5 (Mus musculus)

CC1=C(O)C(=O)C(C)O1 (centres undefined)
inactive: OR9Q1 (Homo sapiens) | OR9Q1 A83T | OR9Q2 (Homo sapiens) | OR9Q2 C179R

CC1CCCCCCCCCCCCC(=O)C1 (centres undefined)
inactive: OR9Q1 (Homo sapiens) | OR9Q2 (Homo sapiens)
active: Or5an6 (Mus musculus)

CC1=C(O)C(=O)OC1C (centres undefined)
inactive: OR9Q1 (Homo sapiens) | OR9Q1 A83T | OR9Q2 (Homo sapiens) | OR9Q2 C179R

CCCCOC(=O)CCC
inactive: Or10j5 (Mus musculus)

O=C(O)CCCCCCCCCCCBr
inactive: Or10j5 (Mus musculus)

CCCCCCCCCCCO
inactive: Or10j5 (Mus musculus) | Or1m1 (Mus musculus) | Or5ar1 (Mus musculus)

CCC1OC(C)=C(O)C1=O (centres undefined)
inactive: OR9Q1 (Homo sapiens) | OR9Q1 A83T | OR9Q2 (Homo sapiens) | OR9Q2 C179R

CC1=NC(C)C(C)S1 (centres undefined)
inactive: OR9Q1 (Homo sapiens) | OR9Q1 A83T | OR9Q2 (Homo sapiens) | OR9Q2 C179R
active: Or5k16 (Mus musculus)

CCCCCC(S)C(C)CO (centres undefined)
inactive: OR9Q1 (Homo sapiens) | OR9Q2 (Homo sapiens)

CCCCCCC=CCCC=O
inactive: OR9Q1 (Homo sapiens) | OR9Q1 A83T | OR9Q2 (Homo sapiens) | OR9Q2 C179R | Q8N628 T20A L289V | Q8NGC2 A119T | Q8NGH7 D88N

O=C([O-])CCCCCCC(=O)[O-].[H+].[H+]
inactive: Or10j5 (Mus musculus) | Or1m1 (Mus musculus) | Or5ar1 (Mus musculus) | Or5p57 (Mus musculus)

CC(CO)CS (centres undefined)
inactive: OR9Q1 (Homo sapiens) | OR9Q2 (Homo sapiens)

CCCCCCCO
active: Or5p57 (Mus musculus)
inactive: Or10j5 (Mus musculus) | Or1m1 (Mus musculus) | Or2c1 (Mus musculus) | Or5ar1 (Mus musculus) | Or5p80 (Mus musculus) | Or7a40 (Mus musculus)

CCCCC(=O)O
inactive: Or10j5 (Mus musculus) | Or1m1 (Mus musculus) | Or2c1 (Mus musculus) | Or5ar1 (Mus musculus) | Or5p57 (Mus musculus) | Or5p80 (Mus musculus) | Or7a40 (Mus musculus)

CCCCCCO
inactive: Or10j5 (Mus musculus) | Or1m1 (Mus musculus) | Or2c1 (Mus musculus) | Or5ar1 (Mus musculus) | Or5p80 (Mus musculus) | Or7a40 (Mus musculus)
active: Or5p57 (Mus musculus)

CCCCCCCCCO
inactive: Or10j5 (Mus musculus) | Or1m1 (Mus musculus) | Or2c1 (Mus musculus) | Or5ar1 (Mus musculus) | Or5p57 (Mus musculus) | Or5p80 (Mus musculus) | Or7a40 (Mus musculus)

CCCCCCCCCC(=O)[O-].[H+]
inactive: Or10j5 (Mus musculus) | Or1m1 (Mus musculus) | Or5ar1 (Mus musculus) | Or5p80 (Mus musculus) | Or7a40 (Mus musculus)
active: Or2c1 (Mus musculus)

CCCCC(S)C(C)CO (centres undefined)
inactive: OR9Q1 (Homo sapiens) | OR9Q2 (Homo sapiens)

CCCCCC(=O)C(C)C(C)=O (centres undefined)
inactive: OR9Q1 (Homo sapiens) | OR9Q2 (Homo sapiens)

O=C(O)CCCCCC(=O)O
inactive: Or10j5 (Mus musculus) | Or5p57 (Mus musculus)

CCC1OC(=O)C(O)=C1C (centres undefined)
inactive: OR9Q1 (Homo sapiens) | OR9Q1 A83T | OR9Q2 (Homo sapiens) | OR9Q2 C179R

CCCCC=O
inactive: Or10j5 (Mus musculus) | Or1m1 (Mus musculus) | Or5ar1 (Mus musculus)
